# From PubChem BioAssay
# OX1R antag-1 – blocks the human orexin 1 receptor; inhibition, % at 6.6 µM; O43613; OX1R-expressing cells, FRET antagonist read-out; actives 1.8% (n = 330,000); in the data active means inhibition mostly above about 38%, no sharp cut-off; inactive means mostly below about 40%
# MPTP block – inhibitors of mitochondrial permeability transition pore; isolated mouse mitochondria, Ca2+ swelling absorbance, 30 min; inhibition, % at 10 µM; actives 1.4% (n = 360,000); AID 602449;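 active means inhibition of 50% or more, scaled per plate between neutral and stimulator controls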
# CHO parental Ca – counter-screen: ATP calcium response change in parental CHO cells; parental CHO-K1, ATP-induced calcium, Fluo-8 fluorescence; inhibition, % at 5.6 µM; actives 0.63% (n = 330,000); AID 463079;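 active means inhibition above that plate's mean sample inhibition plus 3 SD, cut at about 26% in these data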
#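 Material: Parental CHO cells | Reagent: ATP | Compound dosing: Single nominal dose of 5.6 µM per compound | Detection: Intracellular calcium via Fluo-8 no-wash fluorescent dye | Read-out: % inhibition of ATP-induced calcium mobilization | Benchmarks: Low control ATP plus DMSO, high control DMSO only | Replicates: Singlicate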
# OX1R antag-2 – blocks the human orexin 1 receptor. O43613. CHO/OX1R cells, Fluo-8 calcium fluorescence, orexin A. inhibition, % at 5 µM. actives 0.43% (n = 330,000);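 active means inhibition above its plate's threshold, mean inhibition of all tested compounds on the plate plus 3 SD, cut at about 37% in these data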
# GPR7 antagonist – human neuropeptides B/W receptor 1 antagonism. P48145. GPR7-expressing cells, fluorescence antagonist assay. inhibition, % at 4.4 µM. actives 1.1% (n = 290,000). AID 1861; in the data active means inhibition above about 16%, passing the limit was not always enough;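 further: cells stimulated with the agonist NPW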
# Target sequence (P48145 whole entry, looked up): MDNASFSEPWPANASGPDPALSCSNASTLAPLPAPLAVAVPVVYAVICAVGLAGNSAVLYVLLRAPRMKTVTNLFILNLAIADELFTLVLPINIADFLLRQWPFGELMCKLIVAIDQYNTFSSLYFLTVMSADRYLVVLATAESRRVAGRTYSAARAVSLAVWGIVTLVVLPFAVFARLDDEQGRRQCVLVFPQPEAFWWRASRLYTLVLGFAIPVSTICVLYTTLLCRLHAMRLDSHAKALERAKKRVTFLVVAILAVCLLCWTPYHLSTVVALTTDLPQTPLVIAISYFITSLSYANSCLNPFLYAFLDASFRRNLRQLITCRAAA
# GPR7 antag conf – human GPR7 antagonism, confirmation assay | actives 52% (n = 2,400) | AID 1952 | GPR7-expressing cells, calcium fluorescence antagonist mode | shares compounds with GPR7 antagonist | inhibition, % at 4.4 µM; in the data active means inhibition above about 24%;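 further: stimulated with the GPR7 agonist NPW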
# MCHR1 antagonist – MCHR1 (human) antagonism in GPR7 counter-screen; actives 62% (n = 2,400); inhibition, % at 4.4 µM; AID 2148; MCHR1-expressing cells, fluorescence antagonist assay; shares compounds with GPR7 antagonist; in the data active means inhibition above about 22%
# Hits are given with their value; n = inactive; x = no result shown. In the library only some 3.8% were active in any assay of this set; here they are far more common.
SMILES,OX1R antag-1,MPTP block,CHO parental Ca,OX1R antag-2,GPR7 antagonist,GPR7 antag conf,MCHR1 antagonist
Fc1ccc(C(c2nnnn2C2CCCC2)N(Cc2ccco2)CC2CCCO2)cc1 (configuration not stated),n,n,n,n,31.7,43.5,53.2
OCCOCCNc1ncnc2c1c(-c1ccccc1)cn2-c1ccccc1,n,n,n,n,n,x,x
COc1ccc(NC2CC(=O)N(C(C)C)C2=O)cc1 (configuration not stated),n,n,n,n,23.6,n,n
O=C(c1ccc(Cl)cc1)C(CN1CCCC1)c1ccccc1 (configuration not stated),n,n,n,n,74,46,87
CCOc1ccccc1N1CCN(C(=O)/C=C/c2cccc([N+](=O)[O-])c2)CC1,n,n,n,n,21,32,41
CCCN(CCC)c1nc(Cl)nc(NCc2ccco2)n1,n,n,n,n,21.2,n,n
CC(=O)c1ccc(COC(=O)Cc2ccc([N+](=O)[O-])cc2)cc1,n,n,n,n,30,39,52
CS(=O)(=O)N(Cc1ccccc1)c1ccc(C(=O)N2CCN(c3cccc(Cl)c3)CC2)cc1,n,n,n,n,23.9,36.4,70.0
O=C(/C=C/c1ccccc1Cl)Nc1ccccc1,n,n,n,n,n,x,x
CC(C)(C)c1ccc(CSc2ccc(S(=O)(=O)N3CCOCC3)cn2)cc1,n,n,n,n,x,x,x
Cc1ccc(N(C)S(=O)(=O)c2ccc3c(c2)NC(=O)C(C)S3)cc1 (configuration not stated),n,n,n,n,n,x,x
O=C(COC(=O)c1ccccc1F)c1ccc(-n2nncc2-c2ccco2)cc1,n,n,n,n,22,n,26
CCC1SC(=Nc2cccc(C)c2)NC1=O (configuration not stated),n,n,n,n,n,x,x
CCOC(=O)CCS(=O)(=O)c1ccc(-c2ccc(S(=O)(=O)CCC(=O)OCC)cc2)cc1,n,n,n,n,31.1,44.5,48.9
COc1ccc(OS(=O)(=O)c2c(C)noc2C)cc1,n,n,n,n,n,x,x
Cc1ccccc1OCCn1cc(C(=S)N2CCCC2)c2ccccc21,n,n,n,n,n,x,x
CCOC(=O)CCCCCC(=O)Nc1ccc2c(c1)CC(=O)N([C@@H](C)CO)C[C@H](C)[C@@H](CN(C)C(=O)Nc1ccc3c(c1)OCO3)O2,x,n,x,x,x,x,x
O=C(CCCN1C(=O)/C(=C/c2ccco2)SC1=S)Nc1ccccc1C(=O)O,n,n,n,n,n,x,x
O=C(O)c1ccc(CN2C(=O)c3ccc(Oc4ccc([N+](=O)[O-])cc4)cc3C2=O)cc1,n,n,n,n,39,n,n
O=[N+]([O-])c1ccc(N2CCCCC2)nc1,n,n,n,n,x,x,x
COc1ccc(OCCNC(=O)CSc2ccc(C(F)(F)F)cc2[N+](=O)[O-])cc1,n,n,n,n,n,x,x
CC(C)[C@H](NC(=O)c1ccccc1)C(=O)OCC(=O)N1CCN(C(=O)c2ccco2)CC1,n,n,n,n,n,x,x
CCCNC(=O)COc1coc(CN2CCN(c3ccc(F)cc3)CC2)cc1=O,n,n,n,n,n,x,x
O=C(CSc1nncs1)Nc1ccc2c(c1)OCO2,n,n,n,n,n,x,x
COc1ccc(NC(=S)N(Cc2ccc(C)cc2)Cc2ccccn2)cc1,n,n,n,n,25.0,n,n
SMILES,OX1R antag-1,MPTP block,CHO parental Ca,OX1R antag-2,GPR7 antagonist,GPR7 antag conf,MCHR1 antagonist
Cc1ccc(S(=O)(=O)N(C)CC(=O)OCC(=O)c2ccc3c(c2)NC(=O)CO3)cc1,n,n,n,n,x,x,x
CCN(CC)CCCNC(=O)CN1N=C(c2ccc(OC)cc2)CCC1=O,n,n,n,n,n,x,x
NC(=O)c1ccc(N2CCC(C(N)=O)CC2)c([N+](=O)[O-])c1,n,n,n,n,n,x,x
Cc1c(C(=O)NC(=S)NCC(C)C)oc2ccccc12,n,n,n,n,n,x,x
O=C(N/C(=C\c1cccc([N+](=O)[O-])c1)C(=O)N1CCOCC1)c1ccc([N+](=O)[O-])cc1,n,n,n,n,22.8,n,n
COc1ccc(-c2nc3ccc(C)cn3c2Cc2ccccc2)cc1OC,x,n,x,x,x,x,x
CCOC(=O)C1CCN(S(=O)(=O)c2c(Cl)ccc3nonc23)CC1,89,n,n,n,44,56,46
CNC(=S)N/N=C/c1cn(Cc2c(F)cccc2Cl)c2ccccc12,n,n,n,n,30,45,30
O=C(O)COn1c(-c2ccccc2)nc2ccc([N+](=O)[O-])cc21,n,n,n,n,30.9,n,n
Cc1cccc(OCC(=O)Nc2ccccc2N2CCN(C)CC2)c1,n,n,n,n,31,n,49
O=S(=O)(NCCCSc1ccccc1)c1ccccc1F,n,n,n,n,25,n,n
O=C(Nc1cccnc1)c1ccc(COc2ccccc2Br)o1,n,n,n,n,69,33,54
CCn1c(COc2ccc(C)cc2)nnc1SCC(=O)NCc1ccco1,n,n,n,n,24.1,n,n
Cc1cccc(C)c1NC(=O)C(=O)NCC1CCCN1S(=O)(=O)c1cccs1 (configuration not stated),n,n,n,n,x,x,x
COC(=O)C1=C(C)N(Cc2ccccc2)C(=NCc2ccc(OC)cc2)N[C@H]1c1cccc(F)c1,n,n,n,n,43.6,50.7,41.0
O=C(c1cnccn1)N(Cc1cccs1)C1(C(=O)NC2CCCCC2)CCCCC1,n,n,n,n,41.4,30.3,30.0
COc1ccc(CCNC(=O)c2ccc3c(c2)N(Cc2ccc(F)cc2)CCS3)cc1OC,n,n,n,n,29,31,50
COC(C(=O)Nc1ccc(S(=O)(=O)Nc2ccc(F)cc2)cc1)c1ccccc1 (configuration not stated),n,n,n,n,21.6,51.2,38.6
CC(=O)Nc1ccc(S(=O)(=O)N(Cc2cccnc2)Cc2cc3ccccc3[nH]c2=O)cc1,n,n,n,n,n,x,x
COc1cc(CNc2ccccc2Oc2cc(=O)n(C)c(=O)n2C)cc(OC)c1OC,n,n,n,n,37.0,24.9,24.4
Cc1nc2ccc(C(=O)N3CCCC(CO)(Cc4ccc(F)cc4F)C3)cc2nc1C (configuration not stated),n,n,n,n,31.7,n,n
O=C(c1ccccc1)N(NC(=O)C(O)(c1ccccc1)c1ccccc1)c1cccc(F)c1,n,n,n,n,37.0,n,64.1
COc1ccccc1CC(=O)N1CCN(c2ccc([N+](=O)[O-])cc2)CC1,n,n,n,n,24.9,n,35.9
COc1ccccc1NC(=O)COC(=O)CCc1ccc(S(=O)(=O)N2CCOCC2)cc1,n,n,n,n,x,x,x
Cc1nc2ccc(S(=O)(=O)Nc3ccccc3C)cc2s1,n,n,n,n,25,n,35
COC(=O)CC1(C(=O)OC)Oc2ccc(Br)cc2C(=O)N1c1ccc(Br)cc1Cl (configuration not stated),n,n,n,n,n,x,x
Cc1ccc2nccc(C(=O)N3CCCC(Nc4ccc(C)c(C)c4)C3)c2c1 (configuration not stated),38,n,n,n,27,n,n
COC(=O)C(NC(=O)c1ccccc1Cl)(Nc1ncc(S(=O)(=O)c2ccc([N+](=O)[O-])cc2)s1)C(F)(F)F (configuration not stated),n,n,n,n,34,56,43
